# According to ChEMBL document CHEMBL3352563, “Design, synthesis and molecular docking of substituted 3-hydrazinyl-3-oxo-propanamides as anti-tubercular agents” (Bioorg Med Chem Lett, 2014):
# pKi: −log10 of the molar value.
# Tests used:
# [1] = system: Mycobacterium tuberculosis; assay: Anti-tubercular activity against Mycobacterium tuberculosis H37Rv by resazurin microtitre assay; type: functional
# How it was run: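 Value is the minimum inhibitory concentration (MIC) found by the resazurin microtitre (REMA) method.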
# [2] = target: T1, Serine/threonine-protein kinase PknB (Mycobacterium tuberculosis, UniProt P9WI81); assay: Inhibition of Mycobacterium tuberculosis PknB
# T1 sequence (P9WI81 whole entry): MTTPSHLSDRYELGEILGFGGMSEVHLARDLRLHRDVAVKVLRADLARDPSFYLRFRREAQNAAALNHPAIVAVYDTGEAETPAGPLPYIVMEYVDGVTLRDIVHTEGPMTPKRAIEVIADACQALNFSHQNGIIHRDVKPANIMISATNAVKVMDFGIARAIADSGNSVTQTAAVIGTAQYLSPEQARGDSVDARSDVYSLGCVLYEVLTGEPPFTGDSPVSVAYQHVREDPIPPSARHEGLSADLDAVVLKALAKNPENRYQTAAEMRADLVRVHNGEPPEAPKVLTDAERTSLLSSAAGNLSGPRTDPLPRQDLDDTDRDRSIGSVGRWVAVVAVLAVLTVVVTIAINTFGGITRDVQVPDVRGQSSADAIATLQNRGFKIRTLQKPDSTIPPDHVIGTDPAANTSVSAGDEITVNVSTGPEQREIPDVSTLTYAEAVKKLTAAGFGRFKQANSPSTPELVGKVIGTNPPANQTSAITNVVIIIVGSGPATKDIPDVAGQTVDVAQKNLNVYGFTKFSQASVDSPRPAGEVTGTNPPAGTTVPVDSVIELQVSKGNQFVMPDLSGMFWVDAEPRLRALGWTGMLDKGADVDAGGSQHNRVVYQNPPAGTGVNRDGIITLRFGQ
SMILES,MIC [1],pKi [2]
CO[C@H]1/C=C/O[C@@]2(C)Oc3c(C)c(O)c4c(O)c(c(/C=N/N5CCN(C)CC5)c(O)c4c3C2=O)NC(=O)/C(C)=C\C=C\[C@H](C)[C@H](O)[C@@H](C)[C@@H](O)[C@@H](C)[C@H](OC(C)=O)[C@@H]1C [RIFAMPIN],0.01 µg/mL,
COc1ccc(NC(=O)CC(=O)NN)c(OC)c1,> 100 µg/mL,5.28
NNC(=O)CC(=O)Nc1ccccc1[N+](=O)[O-],> 100 µg/mL,4.64
NNC(=O)CC(=O)Nc1ccc([N+](=O)[O-])cc1[N+](=O)[O-],> 100 µg/mL,5.20
NNC(=O)CC(=O)Nc1ccccc1C(=O)O,50 µg/mL,5.14
NNC(=O)CC(=O)NCc1ccco1,> 100 µg/mL,4.73
CCCCc1ccc(NC(=O)CC(=O)NN)cc1,12.5 µg/mL,4.58
NNC(=O)CC(=O)Nc1ccc(Cl)c(Cl)c1,> 100 µg/mL,5.04
NNC(=O)CC(=O)Nc1ccc(C(=O)O)cc1,12.5 µg/mL,5.41
COc1ccc(OC)c(NC(=O)CC(=O)NN)c1,> 100 µg/mL,5.15
NNC(=O)CC(=O)Nc1ccc(F)c(Cl)c1,50 µg/mL,5.45
NNC(=O)CC(=O)Nc1cc(Cl)cc(Cl)c1,> 100 µg/mL,5.11
NNC(=O)CC(=O)Nc1ccc([N+](=O)[O-])cc1,> 100 µg/mL,4.97
CCN(CC)c1ccc(NC(=O)CC(=O)NN)cc1,100 µg/mL,4.88
NNC(=O)CC(=O)Nc1ccc(S(=O)(=O)O)cc1,50 µg/mL,5.12
CCCc1ccc(NC(=O)CC(=O)NN)cc1,12.5 µg/mL,5.04
NNC(=O)c1ccncc1 [ISONIAZID],0.02 µg/mL,
NNC(=O)CC(=O)Nc1cccc([N+](=O)[O-])c1,> 100 µg/mL,4.90
